The text below walks through data of ChEMBL document CHEMBL1122766, “Synthesis and antitumor evaluation of some nitrosourea and nitrogen mustard amino acid derivatives” (J Med Chem, 1984).

A word on the LD50: it is the dose expected to kill half of the subjects tested. For orientation: T/C means the ratio of treated to control.

The species entered for data set [1] is Mus musculus. As to the kind of experiment: Dose range for antitumor activity against leukemia L1210 in mice. It is filed as functional. An outline of the steps: (§1)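 Adult F1 (DBA/2 × C57Bl/6) mice inoculated ip with 10^5 L1210 cells on day 0, 8–10 mice per dose. Compound in olive oil (2–150 mg/kg) given day 1, repeated days 5 and 9 only in mice without toxicity. Daily mortality with autopsy. T/C × 100 from median survival; active if >125 and significant by Wilcoxon W test. Acute LD50 determined graphically.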

Data set [2] is filed under the species Mus musculus. As to the kind of experiment: Optimum dose for antitumor activity against leukemia L1210 in mice. It is filed as functional. An outline of the steps:
as §1

Data set [3] in a line: Median lethal dose in L1210 (murine luekemia) inoculated mice. It is filed as toxicity, organism-based. As to conditions: mouse, in vivo. An outline of the steps:
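Adult F1 (DBA/2 × C57Bl/6) mice inoculated ip with 10^5 L1210 cells on day 0; 8–10 mice per dose; compound in olive oil (2–150 mg/kg) on day 1, repeated days 5 and 9 only in mice without toxicity signs. Daily mortality, autopsy to separate leukemic from toxic deaths; acute LD50 determined graphically (98% confidence limits).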

Data set [4] can be described thus: Therapeutic index in L1210 (murine leukemia) inoculated mice. Particulars: mouse; read-out: TI.
The species named for data set [5] is Mus musculus. In words: The oncostatic index (T=median survival time in the treated group of mice, C=median survival time in the control group X 100) was calculated. It is filed as functional. An outline of the steps:
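Mice (adult F1 DBA/2 × C57Bl/6) given 10^5 L1210 cells ip on day 0; 8–10 per dose group; olive-oil doses 2–150 mg/kg on day 1, repeated days 5 and 9 in non-toxic mice. T/C × 100 from median survival times, treated vs control. Active if >125 and significant by Wilcoxon W test; ∞ means >50% of group cured.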

In the data set listed under Mus musculus [1], `NC(=O)CC(NC(=O)N(CCCl)N=O)C(=O)NCCCl` (stereo unspecified) came in with a Dose of 30 mg/kg. In the data set listed under Mus musculus [2], this molecule came in with an OD of 20 mg/kg. The molecule also returned an LD50 in data set [3] of 35 mg/kg. Besides, in data set [4], the selectivity ratio was found to be 1.75.

The molecule `CN(CC(=O)NCCCl)C(=O)N(CCCl)N=O` showed a Dose in the data set filed under Mus musculus [1] of 280 mg/kg. This molecule yielded an OD in the data set listed under Mus musculus [2] of 200 mg/kg. The molecule further displayed an LD50 in data set [3] of 400 mg/kg. Besides, the selectivity ratio in data set [4] came out at 2.

In the data set filed under Mus musculus [1], `CCC(C)C(NC(=O)N(CCCl)N=O)C(=O)NCCCl` (stereo unspecified) had a Dose of 75 mg/kg. For the same molecule, in the data set filed under Mus musculus [2], the OD is 50 mg/kg. This molecule also displayed a median lethal dose (LD50) in data set [3] of 130 mg/kg. Further, the selectivity ratio in data set [4] is 2.6.

Turning to `CC(C)CC(NC(=O)N(CCCl)N=O)C(=O)NCCCl` (stereo unspecified), in the data set filed under Mus musculus [1], the Dose stood at 50 mg/kg. Also, the OD in the data set listed under Mus musculus [2] amounted to 35 mg/kg. The molecule further registered a 50% lethal dose (LD50) in data set [3] of 64 mg/kg. Moreover, in data set [4], the selectivity ratio was 1.8.

In turn, `O=NN(CCCl)C(=O)NC(Cc1c[nH]c2ccccc12)C(=O)NCCCl` (stereo unspecified) displayed a Dose in the data set listed under Mus musculus [1] of 35 mg/kg. In the data set listed under Mus musculus [2], this molecule displayed an OD of 27 mg/kg. The molecule also gave a median lethal dose (LD50) in data set [3] of 65 mg/kg. The selectivity ratio in data set [4] was found to be 2.4.

Consider `O=NN(CCCl)C(=O)N1CCCC1C(=O)NCCCl` (stereo unspecified), for which, in the data set filed under Mus musculus [1], the Dose turned out to be 35 mg/kg. The T/C in the data set listed under Mus musculus [5] is reported as 194%. Moreover, the LD50 in data set [3] turned out to be 80 mg/kg.

In the case of `O=NN(CCCl)C(=O)NCC(=O)NCCCl`, the Dose in the data set listed under Mus musculus [1] was 20 mg/kg. This molecule also showed an OD in the data set filed under Mus musculus [2] of 12 mg/kg. In data set [3], the LD50 is 25 mg/kg. Further, the selectivity ratio in data set [4] amounted to 2.

In the data set filed under Mus musculus [1], `O=NN(CCCl)C(=O)NCCC(=O)NCCCl` yielded a Dose of 50 mg/kg. For the same molecule, in the data set filed under Mus musculus [2], the OD amounted to 35 mg/kg. Moreover, the selectivity ratio in data set [4] was determined as 2.9.

Turning to `O=NN(CCCl)CCSSCCN(CCCl)N=O`, in the data set filed under Mus musculus [1], the Dose stood at 50 mg/kg. Besides, the OD in the data set listed under Mus musculus [2] was found to be 30 mg/kg. In data set [3], this molecule returned an LD50 of 75 mg/kg. The selectivity ratio in data set [4] came to 2.5.

In turn, `CC(O)C(NC(=O)N(CCCl)N=O)C(=O)NCCCl` (stereo unspecified) gave a Dose in the data set filed under Mus musculus [1] of 20 mg/kg. In the data set filed under Mus musculus [2], this molecule displayed an OD of 15 mg/kg. This molecule also showed an LD50 in data set [3] of 25 mg/kg. Moreover, the selectivity ratio in data set [4] came out at 1.6.

`O=NN(CCCl)C(=O)NCCCC(=O)NCCCl` came in with a Dose in the data set filed under Mus musculus [1] of 50 mg/kg. The molecule further displayed an OD in the data set filed under Mus musculus [2] of 35 mg/kg. Moreover, the selectivity ratio in data set [4] turned out to be 3.6.

`CC1(C)O[C@@H]2[C@H](O1)[C@@H](COC(=O)c1ccc([N+](=O)[O-])cc1)O[C@H]2NC(=O)N(CCCl)N=O` registered a Dose in the data set filed under Mus musculus [1] of 30 mg/kg. In the data set filed under Mus musculus [2], this molecule displayed an OD of 20 mg/kg. In addition, in data set [3], the LD50 is 90 mg/kg. Besides, the selectivity ratio in data set [4] was 4.5.

On to `CC(NC(=O)N(CCCl)N=O)C(=O)NCCCl` (stereo unspecified), for which the Dose in the data set filed under Mus musculus [1] amounted to 30 mg/kg. In the data set filed under Mus musculus [2], the OD was found to be 20 mg/kg. The molecule further returned a median lethal dose (LD50) in data set [3] of 35 mg/kg. Further, the selectivity ratio in data set [4] came out at 1.75.

In the case of `CSCCC(NC(=O)N(CCCl)N=O)C(=O)NCCCl` (stereo unspecified), the Dose in the data set filed under Mus musculus [1] was determined as 30 mg/kg. The OD in the data set listed under Mus musculus [2] was 20 mg/kg. The molecule further gave an LD50 in data set [3] of 32 mg/kg. Further, the selectivity ratio in data set [4] came to 1.6.

The molecule `O=NN(CCCl)C(=O)NC(Cc1ccccc1)C(=O)NCCCl` (stereo unspecified) yielded a Dose in the data set filed under Mus musculus [1] of 60 mg/kg. In the data set filed under Mus musculus [2], the OD was 50 mg/kg. In data set [3], this molecule showed an LD50 of 80 mg/kg. Further, the selectivity ratio in data set [4] was determined as 1.6.

In the data set listed under Mus musculus [1], `O=NN(CCCl)C(=O)NC(Cc1ccc(O)cc1)C(=O)NCCCl` (stereo unspecified) yielded a Dose of 25 mg/kg. Besides, the T/C in the data set listed under Mus musculus [5] was 211%. In data set [3], the LD50 was found to be 40 mg/kg.

On to `O=NN(CCCl)C(=O)N[C@H]1C(O)O[C@H](CO)[C@@H](O)[C@@H]1O` (stereo partly specified) [CHLOROZOTOCIN], for which the Dose in the data set listed under Mus musculus [1] amounted to 25 mg/kg. Further, the OD in the data set listed under Mus musculus [2] came out at 15 mg/kg. The molecule further returned an LD50 in data set [3] of 35 mg/kg. Also, in data set [4], the selectivity ratio came out at 2.5.

As for `O=NN(CCCl)C(=O)NC1CCCCC1` [LOMUSTINE], the Dose in the data set filed under Mus musculus [1] was determined as 10 mg/kg. Further, the LD50 in data set [3] stood at 30 mg/kg.
